An excerpt weighted towards active compounds, which were near 2% of everything screened.
EBV gp42 inh: blocks Epstein-Barr virus glycoprotein 42 binding. Q1HVG2. Fluorescence polarization binding assay, mP read-out. 0.42% of 220,000 active. inhibition, % (tested at 21.74 µM)
RanGTP-Impb inh: disruptors of Ran-importin-beta complex formation – biochemical, FRET, CFP-Ran, YFP-importin-beta, homogeneous, primary screen; cell-free CFP-Ran/YFP-importin-beta FRET ratio; inhibition, % (test concentration not listed); 1.1% of 300,000 active;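 active = more than half of the replicate wells show a fall in the fluorescence ratio signal beyond about 16%, limit read from the data, passing the limit was not always enough; inconclusive = exactly half of the replicate wells pass the set limit; inactive = fewer than half of replicates pass the limit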
PKD1 kinase inh: blocks activity of human protein kinase D1 | Q15139 | PKD1 kinase fluorescence polarization assay | inhibition, % (no concentration beside the values) | 0.056% of 200,000 active | AID 797
Runt-CBFb FRET: inhibitors of human RUNX1 Runt domain binding to CBFb; Q01196+Q13951; Cerulean-Runt/Venus-CBFb FRET ratio 530/480, 1 h; inhibition, % at 20 µM; 0.46% of 220,000 active; AID 1496;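 active = inhibition over about 50% at 20 µM in the single-dose screen, limit read from the data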
Target sequence (Q01196 whole entry, looked up, the tested form may be a part): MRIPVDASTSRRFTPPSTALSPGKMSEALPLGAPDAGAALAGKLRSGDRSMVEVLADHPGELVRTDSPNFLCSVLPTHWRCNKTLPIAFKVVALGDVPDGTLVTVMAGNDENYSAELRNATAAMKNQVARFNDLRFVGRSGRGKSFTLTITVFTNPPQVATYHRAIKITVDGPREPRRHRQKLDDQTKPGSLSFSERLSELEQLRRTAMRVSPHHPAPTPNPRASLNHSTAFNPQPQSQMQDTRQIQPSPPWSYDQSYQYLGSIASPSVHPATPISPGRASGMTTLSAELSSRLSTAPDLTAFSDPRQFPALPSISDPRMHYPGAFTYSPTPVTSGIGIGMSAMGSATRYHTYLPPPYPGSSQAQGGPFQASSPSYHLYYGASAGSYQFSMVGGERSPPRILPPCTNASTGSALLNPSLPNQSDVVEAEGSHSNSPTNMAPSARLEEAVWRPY
Target sequence (Q13951 whole entry, looked up, the tested form may be a part): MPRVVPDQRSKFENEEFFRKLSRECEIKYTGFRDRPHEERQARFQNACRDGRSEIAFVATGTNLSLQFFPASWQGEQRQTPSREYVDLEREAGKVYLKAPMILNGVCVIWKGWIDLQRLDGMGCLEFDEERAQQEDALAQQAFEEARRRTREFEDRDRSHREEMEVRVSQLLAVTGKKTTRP
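test system = Cerulean-Runt domain fusion protein, energy donor | probe or stimulus = Venus-CBFb binding partner, 100 nM | incubation = two 1 h room-temperature incubations shielded from light | detection = fluorescence energy transfer, 422 nm excitation, 530/480 nm emission | measure = loss of energy transfer signal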
MEX-5 binding: C. elegans MEX-5 TCR-2 RNA binding activity | Q9XUB2 | MEX-5/FITC-TCR2 RNA binding, fluorescence polarization; active compounds read low | activity score (negative = inhibition of binding), % at 10 µM | 0.38% of 300,000 active;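 active = inhibition past about -25% in most replicates, and total fluorescence under double the plate's negative control median, limit read from the data; inconclusive = replicates evenly split on the limit, or fluorescence at least double controls; inactive = too little inhibition in most replicates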
Runt-SMMHC FRET: inhibitors of human RUNX1 Runt domain binding to CBFb-SMMHC | Q01196+Q13951 | Cerulean-Runt/Venus-CBFb-SMMHC FRET ratio 530/480, 1 h | inhibition, % at 20 µM | 0.74% of 220,000 active | AID 1434;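 active = mean inhibition across duplicate retests at 20 µM reaching about 50%, limit read from the data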;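 note: inhibitors lower the FRET ratio by blocking Runt binding to CBFb-SMMHC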
YIC FRET counter: counter-screen: alters YIC FRET probe signal | shares compounds with RanGTP-Impb inh | Purified YIC probe, intramolecular FRET ratio YFP/CFP | IC50, µM | 40% of 1,000 active | AID 435026;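 active = fitted half-maximal inhibitory concentration no more than tenfold above the top dose tested; inconclusive = flat fit with 30 to 70% activity, or poor fit; inactive = half-maximal concentration beyond tenfold above the top dose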
Numbers stand for hits; i = inactive; ? = inconclusive; nt = no result shown. Cut-off read from the data, not from the text of the source, unless noted: active = inhibition above about 50%; inactive = the rest.

SMILES | EBV gp42 inh | RanGTP-Impb inh | PKD1 kinase inh | Runt-CBFb FRET | MEX-5 binding | Runt-SMMHC FRET | YIC FRET counter
Cc1noc(C)c1C(=O)Nc1sc2c(c1C(N)=O)CCCCC2 | i | i | i | i | i | i | nt
COC(=O)c1cc2c(=O)n3ccccc3nc2n(C(C)C)c1=N | nt | nt | i | nt | nt | nt | nt
CSc1cccc(NC(=O)N2CCCC(CNS(=O)(=O)Cc3ccccc3)C2)c1 (stereo not drawn) | i | i | i | i | i | i | nt
CCc1ccccc1N(CC(=O)NCc1ccco1)C(=O)CCC(=O)Nc1nccs1 | nt | 21.8 | nt | nt | i | nt | i
COc1ccc2cc(C(=O)c3ccccc3)c(=O)oc2c1 | i | i | i | i | i | i | nt
O=C(NC(=S)Nc1ccc2nc[nH]c2c1)c1ccccc1 | nt | i | nt | nt | i | nt | nt
Cc1cc2c(c(=O)n1CCN(C)C)C(c1ccncc1)C(C#N)=C(N)O2 (stereo not drawn) | i | i | i | i | i | i | nt
CCOCCCNC(=O)c1cc(-c2ccc(Br)s2)nc2ccccc12 | nt | 19 | nt | nt | i | nt | 28
CC1(C)CNC(=O)C=C(c2ccccc2)C1 | i | 22.9 | i | i | i | i | i
COc1ccc(CCNS(=O)(=O)c2cc(C(=O)O)c(Cl)cc2Cl)cc1 | i | i | i | i | i | i | nt
O=C(Oc1c(CN2CCOCC2)cc(Cl)c2cccnc12)c1ccccc1 | i | 15 | i | nt | i | i | i
Nc1nc(CSc2nc3ccccc3s2)nc(N2CCCCC2)n1 | i | 36 | i | i | i | i | i
O=C(NCc1cccs1)C1CCCN(c2ncccn2)C1 (stereo not drawn) | i | i | i | i | i | i | nt
CC(=O)N1CCC(N(CCN2CCOCC2)C(=O)Nc2ccc(Cl)c(Cl)c2)CC1 | nt | 19 | i | nt | i | nt | i
CC(=O)NC(=S)Nc1ccc(NC(=S)NC(=O)/C=C/c2ccco2)cc1 | i | i | nt | i | i | i | nt
Cc1ccc(NC(=O)COC(=O)Cc2ccsc2)c(C)c1 | i | 18.7 | i | i | i | i | i
Cc1nc2nc(CCNS(=O)(=O)c3ccc(Cl)cc3)cn2nc1C | nt | 17.7 | nt | nt | i | nt | 32.2
N#C/C(=C/c1ccc(-c2ccc(S(N)(=O)=O)cc2)o1)C(=O)Nc1ccccc1 | i | i | i | i | i | i | nt
CCN(CC)C(=O)c1[nH]cnc1C(=O)N[C@@H](Cc1ccccc1)C(=O)OC(C)(C)C | nt | i | nt | nt | i | nt | nt
CC1(C)CC(=O)C=C(NNC(=O)C2CCCCC2)C1 | i | 19 | i | i | i | i | i
CCOc1ccccc1N1CCN(C(=O)c2cc(-c3cc(OC)ccc3OC)nc3ccccc23)CC1 | nt | i | nt | nt | i | nt | nt
COc1ccc([N+](=O)[O-])cc1NC(=O)CSc1ncccn1 | i | 19.7 | i | i | i | i | i
O=C(CN1CCCCC1)Nc1ccc(NC(=O)c2ccccc2Cl)cc1Cl | i | i | i | i | i | i | nt
CN(CCOc1ccccc1)CC(=O)Nc1ccc(Cl)cc1[N+](=O)[O-] | i | 35 | i | i | i | i | i
CCOC(=O)c1ccc(-n2c(CCC(=O)O)ccc2-c2ccc(F)cc2)cc1 | nt | i | nt | nt | i | nt | nt
SMILES | EBV gp42 inh | RanGTP-Impb inh | PKD1 kinase inh | Runt-CBFb FRET | MEX-5 binding | Runt-SMMHC FRET | YIC FRET counter
CCn1c(C(=O)Nc2ccsc2C(=O)OC)cc2sc(Cl)cc21 | i | 20 | i | i | i | i | 47
O=C(O)CN1C(=O)c2ccc(C(=O)c3ccccc3)cc2C1=O | nt | i | nt | nt | i | nt | nt
Oc1ccc(/C=N/Nc2ccc3ccccc3c2)c(O)c1 | i | 16 | i | i | i | i | i
c1c2c(cc3sc(N4CCOCC4)nc13)OCCO2 | i | 23 | i | i | i | i | i
CN(Cc1cnc2nc(N)nc(N)c2n1)c1ccc(C(=O)N[C@@H](CCC(=O)O)C(=O)O)cc1 | nt | 23.3 | nt | nt | i | nt | i
N#C/C(=C\N1CCN(Cc2ccc3c(c2)OCO3)CC1)c1nc2ccccc2s1 | i | 20 | i | i | ? | i | i
Cc1cc(Nc2ccccc2)nc2cc(O)ccc12 | i | 18.5 | i | i | i | 63.8 | 49.2
Cc1noc(C)c1C(=O)Nc1sc2c(c1C(N)=O)CCC2 | i | 26 | i | i | i | i | i
O=C(NC1CCCCCC1)c1cc2c(=O)n3ccccc3nc2s1 | nt | ? | nt | nt | i | nt | nt
CC/C(=N\NC(=O)c1cc(C2CC2)[nH]n1)c1ccccc1 | nt | 38.2 | nt | nt | i | nt | i
COc1ccccc1CNC(=O)COC(=O)c1ccc(C)c(S(=O)(=O)N2CCCCC2)c1 | nt | i | nt | nt | i | nt | nt
Cc1ccc(S(=O)(=O)N2CCC(C(=O)NCCc3ccc(S(N)(=O)=O)cc3)CC2)cc1 | i | i | i | i | i | i | nt
COc1ccc2c(c1)C(SCC(=O)NCCc1ccc(Cl)cc1)CC(C)(C)O2 (stereo not drawn) | i | ? | i | i | i | i | nt
COc1ccc2nc(SCC(=O)N3CCCCC3)c(C#N)cc2c1 | i | i | i | i | i | i | nt
Cc1ccc(CCNC(=O)C2CCN(S(=O)(=O)c3ccc4nc5c(c(C(=O)O)c4c3)CCCC5)CC2)cc1 | nt | i | nt | nt | i | nt | nt
Cn1c(=O)[nH]c(=O)c2c1nc1n2CC(COc2ccc3ccccc3c2)O1 (stereo not drawn) | i | i | nt | i | i | i | nt
CC#CC(=O)N1CCC(C(=O)Nc2ccc(Oc3ccccc3)nc2)CC1 | nt | 17.6 | nt | nt | i | nt | i
COc1ccccc1/C=C/c1nc(C#N)c(N(C)C)o1 | nt | 28 | nt | nt | i | nt | 13
N#C/C(=C\c1ccc(-c2ccc(F)cc2)o1)C(=O)Nc1nc(-c2cccs2)cs1 | i | 18.6 | i | i | i | i | i
O=C(Nc1ccc2ccccc2n1)c1ccccc1Cl | nt | i | nt | nt | i | nt | nt
CCN(CC)CCSc1nnc2c3ccccc3n(Cc3ccccc3)c2n1 | i | ? | nt | i | i | i | nt
Cc1noc(C)c1NC(=O)N(C)C[C@@H]1Oc2ccc(N(C)C)cc2CC(=O)N([C@H](C)CO)C[C@H]1C | nt | nt | nt | nt | nt | nt | i
O=C(/C=C/c1ccc[nH]1)c1ccccc1 | i | 23 | i | i | i | i | 32
Cn1c(/C(C#N)=C/c2ccncc2)nc2ccccc21 | i | nt | i | i | i | i | nt
Cc1cccc(C)c1OCc1cc(C(=O)N2CCN(Cc3nccn3C)CC2)no1 | nt | i | nt | nt | i | nt | nt
C/C(=N\Nc1ccc(Cl)c(C(=O)O)c1)c1cccs1 | i | ? | nt | i | i | i | nt
COc1ccc(CCNc2nc3ccccc3n3nnnc23)cc1OC | i | 28 | i | i | i | i | 25

Compound activity as filed in PubChem.
